Test results from ChEMBL document CHEMBL1145859, “Tethered dimers as NAD synthetase inhibitors with antibacterial activity” (J Med Chem, 2003).
≈ marks a conversion by molar mass, not a printed value.

Key:
[1] = molecular target: T1, NH(3)-dependent NAD(+) synthetase (Bacillus subtilis (strain 168), UniProt P08164); assay: Inhibitory activity against Bacillus subtilis NAD synthetase
T1 sequence (P08164 whole entry): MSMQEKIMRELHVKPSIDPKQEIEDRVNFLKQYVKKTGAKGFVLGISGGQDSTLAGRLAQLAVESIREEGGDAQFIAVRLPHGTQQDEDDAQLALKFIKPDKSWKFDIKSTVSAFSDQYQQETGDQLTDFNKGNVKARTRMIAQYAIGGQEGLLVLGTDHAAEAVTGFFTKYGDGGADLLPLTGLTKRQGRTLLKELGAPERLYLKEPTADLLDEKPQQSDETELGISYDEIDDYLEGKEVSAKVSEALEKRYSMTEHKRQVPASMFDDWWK
Procedure, shortened: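 Purified recombinant B. subtilis NAD synthetase (2.0 µg/mL) in coupled assay, pH 8.5: 58.5 mM HEPES, 18.5 mM NH4Cl, 19.5 mM KCl, 9.75 mM MgCl2, 1% EtOH, 0.1 mM NaAD, 0.3% BOG, 40 µg/mL yeast ADH, 0.2 mM ATP, 2.5% DMSO. ATP-started, 10 min, guanidine·HCl stop; NADH read at A340 and fluorescence 460 nm, background-subtracted; IC50 from % inhibition at six concentrations.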

Bacillus subtilis = assay: Minimum inhibitory concentration required against Bacillus subtilis ATCC 14289; assay type: functional
Procedure, shortened: (§1)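 Broth doubling-dilution MIC run in duplicate series from 50 µg/mL (1% DMSO final). Each tube received 0.01 mL of inoculum from a log-phase culture (5–6 h, 37 °C) adjusted to about 5 × 10^8 CFU/mL. Incubation 20 h at 37 ± 2 °C. MIC is the lowest concentration with no visible growth. Viability, sterility and reference-antibiotic controls included.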

Staphylococcus aureus [2] = assay: Minimum inhibitory concentration required against Staphylococcus aureus ATCC 33593; assay type: functional; procedure, shortened: as §1
Staphylococcus aureus [3] = assay: Minimum inhibitory concentration required against Staphylococcus aureus ATCC 29213; assay type: functional; procedure, shortened: as §1
Staphylococcus aureus [4] = assay: Minimum inhibitory concentration required against Staphylococcus aureus ATCC 33591; assay type: functional; procedure, shortened: as §1
Staphylococcus aureus [5] = assay: Minimum inhibitory concentration required against Staphylococcus aureus ATCC 33592; assay type: functional; procedure, shortened: as §1
Salmonella enteritidis [6] = assay: Minimum inhibitory concentration required against Salmonella enteritidis ATCC 13076; assay type: functional, Salmonella enterica subsp. enterica serovar Enteritidis; conditions: Salmonella enterica; procedure, shortened: as §1
Pseudomonas aeruginosa = assay: Minimum inhibitory concentration required against Pseudomonas aeruginosa ATCC 27853; assay type: functional; procedure, shortened: as §1
Salmonella enteritidis [7] = assay: microbe, parasite or virus in culture; conditions: Salmonella enterica, ATCC 13076

Compound | IC50 [1] [µM] | also measured
C[n+]1cccc(C(=O)OCCn2ccc3cc([N+](=O)[O-])ccc32)c1 | > 1000 | 
C[n+]1cccc(C(=O)OCCCn2ccc3cc([N+](=O)[O-])ccc32)c1 | > 1000 | 
C[N+](C)(C)c1ccc(CC(=O)OCCCCCCCCn2ccc3ccccc32)cc1 | 63 | 
COC(=O)c1cc2cc(OCc3ccccc3)ccc2n1CCCCCCOC(=O)c1ccc[n+](C)c1 | 37 | 
C[N+](C)(C)c1ccc(CC(=O)OCCCCCn2ccc3cc([N+](=O)[O-])ccc32)cc1 | 70 | 
C[N+](C)(C)c1ccc(CC(=O)OCCCCCCCCCn2ccc3cc([N+](=O)[O-])ccc32)cc1 | 24 | 
O=C(OCCCCCCn1ccc2cc([N+](=O)[O-])ccc21)c1cccnc1 | > 1000 | 
C[N+](C)(C)c1ccc(CC(=O)OCCCCn2ccc3cc([N+](=O)[O-])ccc32)cc1 | 89 | 
C[n+]1cccc(C(=O)OCCCCCCn2ccc3cc([N+](=O)[O-])ccc32)c1 | 500 | 
C[n+]1cccc(C(=O)OCCCCCn2ccc3cc(OCc4ccccc4)ccc32)c1 | 94 | 
C[N+](C)(C)c1ccc(CC(=O)OCCCCCCn2ccc3cc(OCc4ccccc4)ccc32)cc1 | 69 | 
C[N+](C)(C)c1ccc(CC(=O)OCCCCn2ccc3cc(OCc4ccccc4)ccc32)cc1 | 84 | 
CO[C@H]1/C=C/O[C@@]2(C)Oc3c(C)c(O)c4c(O)c(c(/C=N/N5CCN(C)CC5)c(O)c4c3C2=O)NC(=O)/C(C)=C\C=C\[C@H](C)[C@H](O)[C@@H](C)[C@@H](O)[C@@H](C)[C@H](OC(C)=O)[C@@H]1C [RIFAMPIN] | > 1 | MIC (Bacillus subtilis): 1 µM (≈ 0.823 µg/mL)
C[n+]1cccc(C(=O)OCCCCn2ccc3cc([N+](=O)[O-])ccc32)c1 | > 1000 | 
O=C(OCCCCCCCn1ccc2cc([N+](=O)[O-])ccc21)c1cccnc1 | > 1000 | 
COc1cccc(OC)c1C(=O)N[C@@H]1C(=O)N2[C@@H]1SC(C)(C)[C@@H]2C(=O)O | > 1 | MIC (Staphylococcus aureus [2]): 32 µM (≈ 12.2 µg/mL); MIC (Staphylococcus aureus [3]): 1 µM (≈ 0.38 µg/mL); MIC (Staphylococcus aureus [4]): 32 µM (≈ 12.2 µg/mL); MIC (Staphylococcus aureus [5]): 32 µM (≈ 12.2 µg/mL)
COC(=O)c1cc2cc(OCc3ccccc3)ccc2n1CCCCCCCCCOC(=O)Cc1ccc([N+](C)(C)C)cc1 | 18 | MIC (Bacillus subtilis): 1.5 µM; MIC (Staphylococcus aureus [3]): 6.2 µM
COC(=O)c1cc2ccccc2n1CCCCCCCCOC(=O)c1cc[n+](C)cc1 | 44 | 
COC(=O)c1cc2cc(OCc3ccccc3)ccc2n1CCCCCCCCCOC(=O)c1ccc[n+](C)c1 | 27 | 
C[N+](C)(C)c1ccc(CC(=O)OCCCCCCn2ccc3cc([N+](=O)[O-])ccc32)cc1 | 84 | 
C[n+]1cccc(C(=O)OCCCCCn2ccc3cc([N+](=O)[O-])ccc32)c1 | 1000 | 
O=C(OCCCCCCCCn1ccc2cc(O)ccc21)c1cccnc1 | > 200 | 
O=C(OCCCCCCCCn1ccc2cc([N+](=O)[O-])ccc21)c1cccnc1 | > 1000 | 
COC(=O)c1cc2cc(OCc3ccccc3)ccc2n1CCCCCCCCOC(=O)c1cc[n+](C)cc1 | 10 | MIC (Salmonella enteritidis [6]): > 50 µM; MIC (Pseudomonas aeruginosa): > 50 µM; MIC (Bacillus subtilis): 12.5 µM; MIC (Staphylococcus aureus [3]): 6.2 µM

Compound | IC50 [1] [µM] | also measured
C[n+]1cccc(C(=O)OCCCCCCCCn2ccc3cc(OCc4ccccc4)ccc32)c1 |  | MIC (Salmonella enteritidis [6]): 50 µM; MIC (Staphylococcus aureus [2]): 3.1 µM; MIC (Pseudomonas aeruginosa): 50 µM; MIC (Bacillus subtilis): 6.2 µM; MIC (Staphylococcus aureus [3]): 1.5 µM; MIC (Staphylococcus aureus [4]): 12.5 µM; MIC (Staphylococcus aureus [5]): 6.2 µM
O=C(OCCCn1ccc2cc([N+](=O)[O-])ccc21)c1cccnc1 | > 1000 | 
COC(=O)c1cc2cc(OCc3ccccc3)ccc2n1CCCCCCOC(=O)Cc1ccc([N+](C)(C)C)cc1 | 12 | 
COC(=O)c1cc2ccccc2n1CCCCCCOC(=O)Cc1ccc([N+](C)(C)C)cc1 | 24 | 
C[n+]1cccc(C(=O)OCCCCCCCCCn2ccc3ccccc32)c1 | 48 | 
C[N+](C)(C)c1ccc(CC(=O)OCCCCCCCCn2ccc3cc(OCc4ccccc4)ccc32)cc1 | 20 | MIC (Salmonella enteritidis [6]): > 50 µM; MIC (Pseudomonas aeruginosa): > 50 µM; MIC (Bacillus subtilis): 1.5 µM; MIC (Staphylococcus aureus [3]): 3.1 µM
COC(=O)c1cc2cc(OCc3ccccc3)ccc2n1CCCCCCCOC(=O)Cc1ccc([N+](C)(C)C)cc1 | 9 | MIC (Salmonella enteritidis [6]): > 50 µM; MIC (Staphylococcus aureus [2]): 3.1 µM; MIC (Pseudomonas aeruginosa): > 50 µM; MIC (Bacillus subtilis): 1.5 µM; MIC (Staphylococcus aureus [3]): 1.5 µM; MIC (Staphylococcus aureus [4]): 6.2 µM; MIC (Staphylococcus aureus [5]): 3.1 µM
GENTAMICIN |  | MIC (Pseudomonas aeruginosa): 2 µM
C[n+]1cccc(C(=O)OCCCCCCn2ccc3cc(OCc4ccccc4)ccc32)c1 | 29 | 
COC(=O)c1cc2ccccc2n1CCCCCCCCCOC(=O)c1ccc[n+](C)c1 | 34 | 
O=C(OCCCCCn1ccc2cc([N+](=O)[O-])ccc21)c1cccnc1 | > 1000 | 
COc1cc(Cc2cnc(N)nc2N)cc(OC)c1OC [TRIMETHOPRIM] | > 1 | MIC (Salmonella enteritidis [7]): 0.5 µM (≈ 0.145 µg/mL)
COC(=O)c1cc2ccccc2n1CCCCCCCCOC(=O)Cc1ccc([N+](C)(C)C)cc1 | 14 | MIC (Salmonella enteritidis [6]): > 50 µM; MIC (Pseudomonas aeruginosa): > 50 µM; MIC (Bacillus subtilis): 6.2 µM; MIC (Staphylococcus aureus [3]): 3.1 µM
C[n+]1cccc(C(=O)OCCCCCCCn2ccc3ccccc32)c1 | 95 | 
COC(=O)c1cc2ccccc2n1CCCCCCCOC(=O)c1ccc[n+](C)c1 | 34 | 
C[N+](C)(C)c1ccc(CC(=O)OCCCCCn2ccc3cc(OCc4ccccc4)ccc32)cc1 | 60 | 
COC(=O)c1cc2ccccc2n1CCCCCCCOC(=O)Cc1ccc([N+](C)(C)C)cc1 | 19 | MIC (Salmonella enteritidis [6]): > 50 µM; MIC (Pseudomonas aeruginosa): > 50 µM; MIC (Bacillus subtilis): 1.5 µM; MIC (Staphylococcus aureus [3]): 12.5 µM
O=C(OCCn1ccc2cc([N+](=O)[O-])ccc21)c1cccnc1 | > 1000 | 
C[n+]1cccc(C(=O)OCCOCCOCCn2ccc3cc(OCc4ccccc4)ccc32)c1 | > 200 | MIC (Bacillus subtilis): > 50 µM; MIC (Staphylococcus aureus [3]): > 50 µM
O=C(OCCCCn1ccc2cc([N+](=O)[O-])ccc21)c1cccnc1 | > 1000 | 
COC(=O)c1cc2cc(OCc3ccccc3)ccc2n1CCCCCCCCOC(=O)Cc1ccc([N+](C)(C)C)cc1 | 20 | 
COC(=O)c1cc2cc(OCc3ccccc3)ccc2n1CCCCCCCOC(=O)c1ccc[n+](C)c1 | 18 | MIC (Salmonella enteritidis [6]): > 50 µM; MIC (Pseudomonas aeruginosa): > 50 µM; MIC (Bacillus subtilis): 6.2 µM; MIC (Staphylococcus aureus [3]): 3.1 µM
COc1ccc2c(ccn2CCCCCCCOC(=O)c2ccc[n+](C)c2)c1 | 24 | 
C[N+](C)(C)c1ccc(CC(=O)OCCCCCCCCCn2ccc3ccccc32)cc1 | 54 | 
